In ChEMBL document CHEMBL4393692, “Thiazolidinone/thiazole based hybrids - New class of antitrypanosomal agents” (Eur J Med Chem, 2019):
Activity calls are given as the source filed them. The rule behind the calls is not given here.

What was measured:
[1] = test system: Trypanosoma brucei brucei; test: Antitrypanosomal activity against bloodstream form of Trypanosoma brucei brucei 90-13 reduction in parasite growth after 72 hrs by resazurin dye based fluorescence assay; type: functional, organism-based; settings: 90-13, 72 h
Outline: (§1)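 Bloodstream parasites cultured in HMI9 with 10% FCS at 37°C under 5% CO2. Log-phase cells harvested at 3000xg, plated at 10^5 cells/ml with dilutions from 10 down to 0.625 µg/ml (DMSO stocks) for 72 h. Resazurin added at 45 µM final, fluorescence read after a further 4 h. Inhibition vs DMSO control. IC50 from dose-response curve, mean ± SD of three independent experiments.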

[2] = test system: Trypanosoma brucei gambiense; test: Antitrypanosomal activity against bloodstream form of Trypanosoma brucei gambiense Feo reduction in parasite growth after 72 hrs by resazurin dye based fluorescence assay; type: functional, organism-based; outline: as §1
[3] = Cytotoxicity against human AB943 cells assessed as reduction in cell viability after 5 days resazurin dye based fluorescence assay; settings: 120 h
Outline: (§2)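 Human primary fibroblasts grown in RPMI with 25 mM HEPES pH 7.3 and 10% FCS, 37°C, 5% CO2. After trypsinisation, seeded at 5000 cells/well and incubated 24 h. Then washed and exposed to two-fold drug dilutions, final DMSO below 1%, for 5 days. Resazurin added, fluorescence read (ex 530/em 590 nm) after 4 h. Growth inhibition vs DMSO control. SI = IC50 fibroblast / IC50 T. b. gambiense.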

[4] = Selectivity index, ratio of IC50 for human AB943 cells to IC50 of bloodstream form of Trypanosoma brucei gambiense Feo; type: toxicity; settings: read-out: Ratio IC50; outline: as §2
[5] = Acute toxicity in ip dosed mouse by Litchfield-Wilcoxon method; type: organism-based; settings: in vivo
Outline: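 White male mice of 23-25 g; compounds dissolved in 0.9% NaCl saline with 1-2 drops Tween-80, stock prepared immediately before use. Single intraperitoneal injection at increasing doses within 100–1000 mg/kg, 4 or 5 dose levels with 6 animals per dose. LD50 derived by the Litchfield-Wilcoxon method.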

[6] = test system: Trypanosoma brucei brucei; test: Antitrypanosomal activity against bloodstream form of Trypanosoma brucei brucei 90-13 assessed as reduction in parasite growth at 10 ug/ml after 72 hrs by resazurin dye based fluorescence assay relative to control; type: functional; settings: 90-13, 72 h
Outline: (§3)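 Bloodstream forms grown in HMI9 + 10% FCS, 37°C, 5% CO2. Log-phase cells harvested at 3000xg and seeded at 10^5 cells/ml, exposed to test substance from DMSO stock at a single screening level of 10 or 1 µg/mL for 72 h. Resazurin added (final 45 µM), 4 h more, then fluorescence read. Growth inhibition expressed against DMSO control.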

[7] = test system: Trypanosoma brucei brucei; test: Antitrypanosomal activity against bloodstream form of Trypanosoma brucei brucei 90-13 reduction in parasite growth at 1 ug/ml after 72 hrs by resazurin dye based fluorescence assay relative to control; type: functional; settings: for inhibition at 1 µg/mL: 90-13, 72 h; outline: as §3

| IC50 [1] | Structure (SMILES) | inhibition at 10 µg/mL [6] | inhibition at 1 µg/mL [7] | further results |
| --- | --- | --- | --- | --- |
| 7.86 µM | O=C(CC1S/C(=N\N=C\c2c(-c3ccccc3)[nH]c3ccccc23)NC1=O)Nc1ccc(Br)cc1 (stereo not drawn) | – | – | – |
| 9.16 µM | O=C(CC1S/C(=N\N=C\c2c(-c3ccccc3)[nH]c3ccccc23)NC1=O)Nc1ccc(Cl)cc1 (stereo not drawn) | – | – | – |
| – | CC1S/C(=N\N=C\c2c(-c3ccccc3)[nH]c3ccccc23)NC1=O (stereo not drawn) | – | – | IC50 [2]: 0.21 µM; IC50 [3]: 28.1 µM; selectivity ratio [4]: 130; LD50 [5]: 220 mg/kg |
| 10.6 µM | O=C(CC1S/C(=N\N=C\c2c(-c3ccccc3)[nH]c3ccccc23)NC1=O)c1ccc(F)cc1 (stereo not drawn) | – | – | – |
| – | CC12CCC(C/C1=N/N=C1/NC(=O)C(CC(=O)c3ccc(F)cc3)S1)C2(C)C (stereo not drawn) | 42% | 36.1% | – |
| – | Cc1ccc(NC(=O)CC2S/C(=N\N=C3\CC4CCC3(C)C4(C)C)NC2=O)cc1 (stereo not drawn) | 30% | 4.18% | – |
| – | O=C(O)CC1S/C(=N\N=C\c2c(-c3ccc(Cl)cc3)[nH]c3ccccc23)NC1=O (stereo not drawn) | – | – | LD50 [5]: 290 mg/kg |
| – | O=C(CC1S\C(=N/N=C/C=C/c2ccccc2)NC1=O)c1ccc2c(c1)CCCC2 (stereo not drawn) | 53.2% | 7.69% | – |
| 2.39 µM | CC1CS(=O)(=O)CCN1/N=C/c1ccc([N+](=O)[O-])o1 (stereo not drawn) [NIFURTIMOX] | – | – | IC50 [2]: 4.64 µM; IC50 [3]: 65.1 µM; selectivity ratio [4]: 14 |
| – | O=C(O)CC1S\C(=N/N=C/C(Cl)=C/c2ccc([N+](=O)[O-])cc2)N(c2ccc(O)cc2)C1=O (stereo not drawn) | 25% | -1.57% | – |
| – | O=C(CC1S\C(=N/N=C/C=C/c2ccccc2)NC1=O)c1ccc(F)cc1 (stereo not drawn) | 57.3% | 38.7% | – |
| 34.8 µM | O=C(O)CCNC(=O)CC1S/C(=N\N=C\c2c(-c3ccccc3)[nH]c3ccccc23)NC1=O (stereo not drawn) | – | – | – |
| – | O=C(O)CC1S/C(=N\N=C\c2c(-c3ccccc3)[nH]c3ccccc23)NC1=O (stereo not drawn) | – | – | LD50 [5]: 240 mg/kg |
| – | O=C(CC1S\C(=N/N=C/C=C/c2ccccc2)NC1=O)Nc1ccc([N+](=O)[O-])cc1 (stereo not drawn) | 56.1% | – | inhibition [7]: inactive |
| – | O=C(CC1S\C(=N/N=C/C=C/c2ccccc2)N(c2ccc(O)cc2)C1=O)Nc1ccc(F)cc1 (stereo not drawn) | -8.23% | 1.18% | – |
| – | O=C(CC1S/C(=N\N=C2CCCCC2)NC1=O)c1ccc(F)cc1 (stereo not drawn) | 98.5% | 8.16% | – |

| IC50 [1] | Structure (SMILES) | inhibition at 10 µg/mL [6] | inhibition at 1 µg/mL [7] | further results |
| --- | --- | --- | --- | --- |
| – | O=C(O)CCCNC(=O)CC1S/C(=N\N=C\c2ccco2)NC1=O (stereo not drawn) | 10% | 0.06% | – |
| – | O=C(CC1S/C(=N\N=C2CCCCC2)NC1=O)Nc1ccc(F)cc1 (stereo not drawn) | -4.66% | -4.65% | – |
| – | CCC1S/C(=N\N=C\c2c(-c3ccc(Cl)cc3)[nH]c3ccccc23)N(c2ccc(O)cc2)C1=O (stereo not drawn) | – | – | IC50 [2]: 0.86 µM; IC50 [3]: 85.9 µM; selectivity ratio [4]: 100; LD50 [5]: 330 mg/kg |
| – | C=CCN1C(=O)C(CC(=O)c2ccc(F)cc2)S/C1=N\N=C\c1ccccc1 (stereo not drawn) | 14.7% | 11.1% | – |
| – | O=C(CC1S/C(=N\N=C2CCCCC2)NC1=O)Nc1ccc([N+](=O)[O-])cc1 (stereo not drawn) | 44.9% | – | inhibition [7]: inactive |
| – | C=CCN1C(=O)C(CC(=O)c2ccc(F)cc2)S/C1=N\N=C\c1ccc(N(C)C)cc1 (stereo not drawn) | 14.7% | 11.1% | – |
| 7.73 µM | O=C(CC1S/C(=N\N=C\c2c(-c3ccccc3)[nH]c3ccccc23)NC1=O)c1ccccc1 (stereo not drawn) | – | – | IC50 [2]: 2.82 µM |
| 0.17 µM | O=C1N/C(=N/N=C/c2c(-c3ccccc3)[nH]c3ccccc23)SC1CCO (stereo not drawn) | – | – | – |
| – | CC1S/C(=N\N=C\c2c(-c3ccc(Cl)cc3)[nH]c3ccccc23)NC1=O (stereo not drawn) | – | – | IC50 [2]: 2.22 µM; IC50 [3]: 5.22 µM; selectivity ratio [4]: 2; LD50 [5]: 310 mg/kg |
| – | O=C1CS/C(=N\N=C\c2c(-c3ccc(Cl)cc3)[nH]c3ccccc23)N1 | – | – | IC50 [2]: 3.93 µM; LD50 [5]: 270 mg/kg |
| – | O=C(CC1S\C(=N/N=C/C=C/c2ccccc2)N(Cc2ccco2)C1=O)Nc1cccc(C(F)(F)F)c1 (stereo not drawn) | 98.9% | 5.06% | – |
| 0.0014 µM | N=C(N)c1ccc(OCCCCCOc2ccc(C(=N)N)cc2)cc1 [PENTAMIDINE] | – | – | IC50 [2]: 0.0015 µM; IC50 [3]: 23.2 µM |
| – | O=C(CC1S/C(=N\N=C\c2ccco2)NC1=O)c1ccc2c(c1)CCCC2 (stereo not drawn) | 10.9% | 9.82% | – |
| 14 µM | O=C(O)CCCCCNC(=O)CC1S/C(=N\N=C\c2c(-c3ccccc3)[nH]c3ccccc23)NC1=O (stereo not drawn) | – | – | – |
| 6.86 µM | CCOC(=O)c1ccc(NC(=O)CC2S/C(=N\N=C\c3c(-c4ccccc4)[nH]c4ccccc34)NC2=O)cc1 (stereo not drawn) | – | – | – |
| 13.1 µM | O=C(CC1S/C(=N\N=C\c2c(-c3ccccc3)[nH]c3ccccc23)NC1=O)c1ccc2c(c1)CCCC2 (stereo not drawn) | – | – | – |

| Structure (SMILES) | IC50 [1] | inhibition at 10 µg/mL [6] | inhibition at 1 µg/mL [7] | further results |
| --- | --- | --- | --- | --- |
| CCC1S/C(=N\N=C\c2c(-c3ccccc3)[nH]c3ccccc23)NC1=O (stereo not drawn) | 0.03 µM | – | – | IC50 [2]: 0.11 µM; IC50 [3]: 24.8 µM; selectivity ratio [4]: 220; LD50 [5]: 220 mg/kg |
| CC(=O)OCCC1S/C(=N\N=C\c2c(-c3ccccc3)[nH]c3ccccc23)NC1=O (stereo not drawn) | 0.06 µM | – | – | IC50 [2]: 0.23 µM; IC50 [3]: 20.9 µM; selectivity ratio [4]: 95; LD50 [5]: 200 mg/kg |
